Experimental data from ChEMBL document CHEMBL5329176, “Design, synthesis, and biological evaluation of novel pyrimidin-2-amine derivatives as potent PLK4 inhibitors” (RSC Med Chem, 2023).

Columns and labels:
[1] = target: T1, Serine/threonine-protein kinase PLK4 (Homo sapiens, UniProt O00444); experiment: Inhibition of human recombinant PLK4 incubated for 1 hrs by LanthaScreen Eu kinase FRET assay
T1 sequence (O00444 whole entry): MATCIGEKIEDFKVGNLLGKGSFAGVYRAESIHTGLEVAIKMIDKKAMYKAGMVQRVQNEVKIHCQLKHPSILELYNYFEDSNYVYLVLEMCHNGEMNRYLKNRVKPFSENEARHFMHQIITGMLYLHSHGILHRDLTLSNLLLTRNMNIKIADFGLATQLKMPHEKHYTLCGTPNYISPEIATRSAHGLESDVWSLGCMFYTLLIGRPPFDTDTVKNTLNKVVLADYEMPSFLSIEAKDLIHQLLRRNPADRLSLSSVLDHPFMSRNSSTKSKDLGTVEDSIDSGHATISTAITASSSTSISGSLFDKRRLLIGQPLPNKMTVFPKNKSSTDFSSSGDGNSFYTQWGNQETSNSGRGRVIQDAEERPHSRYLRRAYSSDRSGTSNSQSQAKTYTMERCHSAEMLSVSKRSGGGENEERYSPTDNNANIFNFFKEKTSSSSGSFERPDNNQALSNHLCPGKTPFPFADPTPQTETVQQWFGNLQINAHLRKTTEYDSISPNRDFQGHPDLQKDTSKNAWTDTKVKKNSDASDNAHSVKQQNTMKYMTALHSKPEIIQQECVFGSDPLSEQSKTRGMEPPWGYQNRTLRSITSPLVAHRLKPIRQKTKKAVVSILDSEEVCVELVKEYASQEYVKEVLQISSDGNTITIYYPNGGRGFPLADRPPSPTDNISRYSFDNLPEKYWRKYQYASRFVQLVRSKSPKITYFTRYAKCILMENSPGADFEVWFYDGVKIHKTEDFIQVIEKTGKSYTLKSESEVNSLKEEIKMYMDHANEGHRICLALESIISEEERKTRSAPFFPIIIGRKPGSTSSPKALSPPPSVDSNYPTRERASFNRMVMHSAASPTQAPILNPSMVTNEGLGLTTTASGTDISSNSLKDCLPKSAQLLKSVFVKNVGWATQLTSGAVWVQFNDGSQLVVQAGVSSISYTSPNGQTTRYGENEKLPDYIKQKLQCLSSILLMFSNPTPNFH

MCF7 = experiment: Antiproliferative activity against human MCF7 cells assessed as cell growth inhibition incubated for 5 days by MTT assay; type: functional, cell-based; details: MCF7, 120 h
BT-474 = experiment: Antiproliferative activity against human BT-474 cells assessed as cell growth inhibition incubated for 5 days by MTT assay; type: functional, cell-based; details: BT-474, 120 h
MDA-MB-231 = experiment: Antiproliferative activity against human MDA-MB-231 cells assessed as cell growth inhibition incubated for 5 days by MTT assay; type: functional, cell-based; details: MDA-MB-231, 120 h
[2] = Metabolic stability in human liver microsomes assessed as half life in presence of NADPH as co-foctor incubated for 60 mins by LC-MS/MS analysis; type: ADME, Microsome
[3] = Metabolic stability in human liver microsomes assessed as intrinsic clearance in presence of NADPH as co-foctor incubated for 60 mins by LC-MS/MS analysis; type: ADME, Microsome; details: read-out: CLH
[4] = Metabolic stability in human liver microsomes assessed as parent compound remaining in presence of NADPH as co-foctor and measured after 60 mins by LC-MS/MS analysis; type: ADME, Microsome; details: read-out: Stability
[5] = Metabolic stability in human liver microsomes assessed as parent compound remaining in absence of NADPH as co-foctor and measured after 60 mins by LC-MS/MS analysis; type: ADME, Microsome; details: read-out: Stability
[6] = Metabolic stability in human plasma assessed as parent compound remaining and measured after 0 mins by LC-MS/MS analysis; type: ADME, cell-free; details: read-out: Stability
Method in brief: (§1)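 Pooled frozen plasma was thawed at 37 °C and centrifuged to remove clots. Compound was spiked to a final 2 μM (duplicate) and incubated at 37 °C. At 0, 10, 30, 60 and 120 min, protein was precipitated with acetonitrile stop solution containing tolbutamide and labetalol internal standards. Samples were centrifuged at 4000 rpm and 4 °C, and the supernatant was analysed by LC–MS/MS.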

[7] = Metabolic stability in human plasma assessed as parent compound remaining and measured after 10 mins by LC-MS/MS analysis; type: ADME, cell-free; details: read-out: Stability; method in brief: as §1
[8] = Metabolic stability in human plasma assessed as parent compound remaining and measured after 30 mins by LC-MS/MS analysis; type: ADME, cell-free; details: read-out: Stability; method in brief: as §1
[9] = Metabolic stability in human plasma assessed as parent compound remaining and measured after 60 mins by LC-MS/MS analysis; type: ADME, cell-free; details: read-out: Stability; method in brief: as §1
[10] = Metabolic stability in human plasma assessed as parent compound remaining and measured after 120 mins by LC-MS/MS analysis; type: ADME, cell-free; details: read-out: Stability; method in brief: as §1
[11] = Metabolic stability in human plasma assessed as half life and measured upto 120 mins by LC-MS/MS analysis; type: ADME, cell-free; method in brief: as §1
CYP1A2 = target: T2, CYP1A2 (Homo sapiens, UniProt P05177); experiment: Inhibition of CYP1A2 in human liver microsomes at 10 uM preincubated for 10 mins followed by NADPH cofactor addition and measured after 10 mins by LC-MS/MS analysis; type: ADME, Microsome; details: time 20 min
T2 sequence (P05177 whole entry): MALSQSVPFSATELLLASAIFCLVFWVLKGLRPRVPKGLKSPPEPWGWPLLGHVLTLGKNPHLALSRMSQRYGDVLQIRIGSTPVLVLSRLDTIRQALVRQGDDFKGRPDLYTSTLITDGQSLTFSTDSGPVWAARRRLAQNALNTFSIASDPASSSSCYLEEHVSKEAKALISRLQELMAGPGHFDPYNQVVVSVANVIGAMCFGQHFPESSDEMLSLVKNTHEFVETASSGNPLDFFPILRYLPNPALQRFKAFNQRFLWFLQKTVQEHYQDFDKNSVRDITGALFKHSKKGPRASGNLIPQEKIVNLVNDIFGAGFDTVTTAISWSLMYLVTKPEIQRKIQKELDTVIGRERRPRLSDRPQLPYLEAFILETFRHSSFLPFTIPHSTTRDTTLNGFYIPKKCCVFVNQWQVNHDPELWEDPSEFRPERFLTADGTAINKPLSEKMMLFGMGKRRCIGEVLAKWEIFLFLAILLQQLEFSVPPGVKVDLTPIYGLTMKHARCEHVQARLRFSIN
Method in brief: (§2)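 Human liver microsome (HLM) incubation with isoform-specific substrate solutions. Test compound was added from a 100× working solution. Mixture was pre-warmed about 10 min at 37 °C, then NADPH cofactor was added and incubated 10 min at 37 °C. The reaction was stopped with cold stop solution, centrifuged at 4000 rpm for 20 min, and the supernatant was diluted and analysed by LC–MS/MS.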

CYP2C9 = CYP2C9 (Homo sapiens, UniProt P11712); experiment: Inhibition of CYP2C9 in human liver microsomes at 10 uM preincubated for 10 mins followed by NADPH cofactor addition and measured after 10 mins by LC-MS/MS analysis; type: ADME, Microsome; details: time 20 min
CYP2C19 = CYP2C19 (Homo sapiens, UniProt P33261); experiment: Inhibition of CYP2C19 in human liver microsomes at 10 uM preincubated for 10 mins followed by NADPH cofactor addition and measured after 10 mins by LC-MS/MS analysis; type: ADME, Microsome; details: time 20 min; method in brief: as §2
CYP2D6 = CYP2D6 (Homo sapiens, UniProt P10635); experiment: Inhibition of CYP2D6 in human liver microsomes at 10 uM preincubated for 10 mins followed by NADPH cofactor addition and measured after 10 mins by LC-MS/MS analysis; type: ADME, Microsome; details: time 20 min; method in brief: as §2
CYP3A4 = CYP3A4 (Homo sapiens, UniProt P08684); experiment: Inhibition of CYP3A4 in human liver microsomes at 10 uM preincubated for 10 mins followed by NADPH cofactor addition and measured after 10 mins by LC-MS/MS analysis; type: ADME, Microsome; details: time 20 min; method in brief: as §2
CYP3A4, sequence (P08684 whole entry): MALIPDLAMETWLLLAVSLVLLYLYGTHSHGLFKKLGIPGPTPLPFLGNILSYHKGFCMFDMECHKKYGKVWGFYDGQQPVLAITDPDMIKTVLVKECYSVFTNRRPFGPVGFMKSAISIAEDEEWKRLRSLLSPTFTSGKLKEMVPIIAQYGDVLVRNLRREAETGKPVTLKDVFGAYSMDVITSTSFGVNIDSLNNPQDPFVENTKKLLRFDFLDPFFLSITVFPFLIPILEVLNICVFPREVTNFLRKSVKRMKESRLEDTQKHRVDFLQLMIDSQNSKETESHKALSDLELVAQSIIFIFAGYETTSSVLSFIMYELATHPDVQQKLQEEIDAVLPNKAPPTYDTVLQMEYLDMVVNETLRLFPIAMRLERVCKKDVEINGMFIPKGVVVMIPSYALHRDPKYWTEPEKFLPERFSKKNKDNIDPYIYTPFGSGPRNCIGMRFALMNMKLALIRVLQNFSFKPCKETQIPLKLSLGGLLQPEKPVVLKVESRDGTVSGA

CYP2D6, sequence (P10635 whole entry): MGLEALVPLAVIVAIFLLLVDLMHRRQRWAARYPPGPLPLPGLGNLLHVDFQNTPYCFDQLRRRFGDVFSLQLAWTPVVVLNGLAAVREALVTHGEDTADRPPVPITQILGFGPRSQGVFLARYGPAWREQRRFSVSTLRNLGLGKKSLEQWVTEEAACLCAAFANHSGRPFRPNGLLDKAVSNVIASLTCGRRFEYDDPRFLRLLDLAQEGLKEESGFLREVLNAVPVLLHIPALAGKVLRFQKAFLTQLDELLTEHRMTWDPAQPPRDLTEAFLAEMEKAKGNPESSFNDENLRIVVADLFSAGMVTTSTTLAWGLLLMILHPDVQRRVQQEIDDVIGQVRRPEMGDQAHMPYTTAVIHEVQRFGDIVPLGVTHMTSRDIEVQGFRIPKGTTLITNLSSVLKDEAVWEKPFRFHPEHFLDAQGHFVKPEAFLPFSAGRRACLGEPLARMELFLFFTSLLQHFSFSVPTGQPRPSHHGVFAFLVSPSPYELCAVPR
CYP2C9, sequence (P11712 whole entry): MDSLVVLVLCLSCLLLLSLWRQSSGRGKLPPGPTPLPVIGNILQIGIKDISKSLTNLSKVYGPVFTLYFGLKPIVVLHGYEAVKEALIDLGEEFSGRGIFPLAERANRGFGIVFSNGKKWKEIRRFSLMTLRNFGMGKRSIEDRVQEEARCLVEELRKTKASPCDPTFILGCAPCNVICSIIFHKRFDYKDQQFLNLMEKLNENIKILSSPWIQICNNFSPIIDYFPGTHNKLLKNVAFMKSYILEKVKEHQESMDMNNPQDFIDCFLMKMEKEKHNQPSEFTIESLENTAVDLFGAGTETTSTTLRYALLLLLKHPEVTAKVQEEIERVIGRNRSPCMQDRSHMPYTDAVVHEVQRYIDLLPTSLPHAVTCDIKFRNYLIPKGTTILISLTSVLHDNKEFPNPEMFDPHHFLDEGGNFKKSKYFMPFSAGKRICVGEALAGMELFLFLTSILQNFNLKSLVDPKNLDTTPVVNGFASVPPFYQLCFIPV
CYP2C19, sequence (P33261 whole entry): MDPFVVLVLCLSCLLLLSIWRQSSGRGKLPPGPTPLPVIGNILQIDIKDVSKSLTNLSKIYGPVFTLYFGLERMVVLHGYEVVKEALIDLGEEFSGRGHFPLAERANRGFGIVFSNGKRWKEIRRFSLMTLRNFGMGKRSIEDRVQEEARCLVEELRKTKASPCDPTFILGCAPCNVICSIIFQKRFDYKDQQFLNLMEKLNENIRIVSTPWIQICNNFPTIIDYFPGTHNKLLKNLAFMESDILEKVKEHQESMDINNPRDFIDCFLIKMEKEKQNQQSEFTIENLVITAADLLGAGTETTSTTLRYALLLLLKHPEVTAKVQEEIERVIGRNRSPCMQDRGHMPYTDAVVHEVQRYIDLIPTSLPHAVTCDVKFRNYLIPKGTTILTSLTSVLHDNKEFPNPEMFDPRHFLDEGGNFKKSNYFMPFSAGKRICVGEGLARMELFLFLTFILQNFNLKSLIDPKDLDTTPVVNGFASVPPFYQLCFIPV

`c1ccc(CNc2ccnc(Nc3ccc(N4CCOCC4)cc3)n2)cc1` gave an IC50 [1] of 176 nM.

For `Clc1ccc(Sc2ccnc(Nc3ccc(N4CCOCC4)cc3)n2)cc1`, the IC50 [1] was 149 nM.

Molecule `Brc1ccc(Sc2ccnc(Nc3ccc(N4CCOCC4)cc3)n2)cc1` has an IC50 [1] of 189 nM.

For `c1ccc(Oc2ccnc(Nc3ccc(N4CCOCC4)cc3)n2)cc1`, the IC50 [1] was 81 nM.

Work on `Fc1ccccc1Sc1ccnc(Nc2ccc(N3CCOCC3)cc2)n1` yielded an IC50 [1] of 136 nM.

Work on `Nc1ccc(Sc2ccnc(Nc3ccc(NC4CCNCC4)cc3)n2)cc1` yielded an IC50 [1] of 57 nM.

In the case of `c1ccc(Sc2ccnc(Nc3ccc(N4CCOCC4)cc3)n2)cc1`, the IC50 [1] is reported as 31 nM, the IC50 (MCF7) is reported as > 20000 nM and the IC50 (BT-474) is reported as > 20000 nM. For the same molecule, the IC50 (MDA-MB-231) was 7570 nM.

Molecule `c1ccc2c(Sc3ccnc(Nc4ccc(N5CCOCC5)cc4)n3)cccc2c1` has an IC50 [1] of 177 nM.

`c1ccc(Nc2ccnc(Nc3ccc(N4CCOCC4)cc3)n2)cc1` showed an IC50 [1] of 65 nM.

`Nc1ccc(Sc2ccnc(Nc3ccc(NC4CCNC4)cc3)n2)cc1` (configuration not stated) gave an IC50 [1] of 80 nM.

For `Nc1ccc(Sc2ccnc(Nc3ccc(NC4CCOCC4)cc3)n2)cc1`, the IC50 [1] was 7 nM, the half-life [2] was > 2.42 h and the microsomal CLint [3] was < 9.6 µL/min/mg. It also gave a remaining at 1 h [4] of 100%, a remaining at 1 h [5] of 104% and an IC50 (MCF7) of 1440 nM. The IC50 (BT-474) was 7810 nM, the IC50 (MDA-MB-231) was 2130 nM and the remaining at 0 h [6] was 100%. The remaining at 10 min [7] was 105%, the remaining at 0.5 h [8] was 114% and the remaining at 1 h [9] was 107%. For the same molecule, the remaining at 2 h [10] was 104%, the half-life [11] was > 4.82 h and the inhibition at 10 min, 10 µM (CYP1A2) was 33.1%. It also gave an inhibition at 10 min, 10 µM (CYP2C9) of 42.9%, an inhibition at 10 min, 10 µM (CYP2C19) of 48.7% and an inhibition at 10 min, 10 µM (CYP2D6) of 8%. It also gave an inhibition at 10 min, 10 µM (CYP3A4) of 14.4%.

Work on `Nc1ccccc1Sc1ccnc(Nc2ccc(N3CCOCC3)cc2)n1` yielded an IC50 [1] of 297 nM.

In the case of `Nc1ccc(Sc2ccnc(Nc3ccc(CN4CCNCC4)cc3)n2)cc1`, the IC50 [1] is reported as 379 nM.

For `Nc1ccc(Sc2ccnc(Nc3ccc(CN4CCOCC4)cc3)n2)cc1`, the IC50 [1] was 64 nM.

Molecule `CN(C)c1ccc(Sc2ccnc(Nc3ccc(N4CCOCC4)cc3)n2)cc1` has an IC50 [1] of 313 nM.

In the case of `COC(=O)c1cc(Nc2nccc(Sc3ccc(N)cc3)n2)ccc1NC1CCOCC1`, the IC50 [1] is reported as 6620 nM.

Molecule `CNC(=O)c1ccccc1Sc1ccnc(Nc2ccc(N3CCOCC3)cc2)n1` has an IC50 [1] of 102 nM.

With `c1cc(Sc2ccnc(Nc3ccc(N4CCOCC4)cc3)n2)c2cccnc2c1` the IC50 [1] was 46 nM, the IC50 (MCF7) was > 20000 nM and the IC50 (BT-474) was > 20000 nM. The IC50 (MDA-MB-231) was 6480 nM.
